KCNQ1 block: inhibitors of human KCNQ1 channel, primary screen, cell-based, thallium flux, high-throughput. CHO-K1 KCNQ1, FluxOR thallium flux fluorescence; active compounds read high. B-score at 10 µM. actives 1.3% (n = 310,000). Potassium voltage-gated channel subfamily KQT member 1 (Homo sapiens), P51787. AID 2642, 2010;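 active = compounds whose thallium flux B-score, printed positive for inhibition, exceeds three library SD while starting fluorescence stays within three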;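 also: channel opened by potassium depolarization with thallium stimulus after 20 min compound exposure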
KCNQ1 act: potentiators or activators of KCNQ1 channel, primary screen, cell-based, thallium flux, high-throughput | Potassium voltage-gated channel subfamily KQT member 1 (Homo sapiens), P51787 | B-score at 10 µM | actives 0.35% (n = 310,000) | CHO-K1 KCNQ1, thallium flux FluxOR fluorescence; active compounds read high;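 active = fluorescence ratio B-score, a plate-corrected score, at least three library SD, with initial intensity B-score within 5 SD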
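Assay system: stable KCNQ1 CHO-K1 line; medium: assay buffer, equal DMSO in all wells; timing: 90 min dye loading and 20 min compound exposure, both at room temperature; technique: kinetic FluxOR thallium fluorescence, 10-s 1-Hz baseline, 110-s post-stimulus read; read-out basis: B score of baseline-normalized fluorescence ratio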
hERG rescue: hERG rescue from dofetilide block, primary screen, cell-based, CHO-hERG, FluxOR thallium flux, dofetilide IC70; actives 0.51% (n = 310,000); AID 1511, 2009; dofetilide IC70 present; activation (rescue from dofetilide block), less the hit threshold, % at 10 µM;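 active = activation above the mean of controls blocked by dofetilide plus 5 SD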;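 also: thallium influx through hERG after potassium depolarization seen as dye fluorescence rise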
KCNK3 block: human KCNK3 channel inhibitors, primary screen, CHO cells, FluxOR thallium flux, B-score; Potassium channel subfamily K member 3 (Homo sapiens), O14649; FluxOR fluorescence; active compounds read low; B-score at 10 µM; actives 0.84% (n = 340,000);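 active = B-score under library mean minus 4 SD, starting fluorescence ratio at most library mean plus 5 SD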;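 also: more negative B-score means stronger inhibition of thallium flux through KCNK3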
Target sequence (O14649 whole entry, looked up): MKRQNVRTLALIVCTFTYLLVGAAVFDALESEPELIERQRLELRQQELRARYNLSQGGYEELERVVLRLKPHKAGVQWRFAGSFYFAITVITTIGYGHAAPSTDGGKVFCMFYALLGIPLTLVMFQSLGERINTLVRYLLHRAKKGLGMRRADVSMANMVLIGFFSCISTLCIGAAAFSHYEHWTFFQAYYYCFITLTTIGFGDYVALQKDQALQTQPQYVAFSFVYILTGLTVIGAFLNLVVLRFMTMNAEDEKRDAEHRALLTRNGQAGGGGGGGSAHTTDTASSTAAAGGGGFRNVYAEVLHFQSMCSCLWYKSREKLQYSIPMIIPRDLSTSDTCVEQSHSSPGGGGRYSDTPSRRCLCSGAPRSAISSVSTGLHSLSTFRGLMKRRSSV
KCNK9 inh: KCNK9 potassium channel inhibitors, primary screen, HEK293 cells, thallium flux. AID 488922, 2010. FluxOR thallium flux fluorescence; active compounds read low. Potassium channel subfamily K member 9 (Homo sapiens), Q9NPC2. actives 1.2% (n = 310,000). B-score at 10 µM;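 active = ratio B-score over 3 SD below the library mean, with starting fluorescence within 5 SD of its mean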;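 also: negative B-score means less thallium flux so channel inhibition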
Active calls of the source: *; i = inactive; nt = no result given. Most compounds without a hit are left out; they make up all but 3.1% or so of the library.

SMILES	KCNQ1 block	KCNQ1 act	hERG rescue	KCNK3 block	KCNK9 inh
N#CC(C#N)=C(Nc1ccc(F)cc1)SCc1cccc(Br)c1	7*	i	-20.9	i	i
CCC(=O)NNC(=S)NC(=O)c1ccc(C)cc1	i	i	-5.1	i	i
O=C(NCc1ccc2c(c1)OCO2)C1CC(=O)N(C2CCCCCC2)C1 (stereo not drawn)	i	i	5.4*	i	i
COc1ccc(CCC(=O)Nc2ccc3c(c2)OCO3)cc1OC	i	i	-4.0	i	i
CC(=O)c1c(-c2ccccc2)c2cc([N+](=O)[O-])ccc2[nH]c1=O	i	8*	-3.8	i	i
CCOP(=O)(OCC)c1ccc2c(c1)C(=O)c1ccccc1CC2	nt	nt	nt	i	nt
Cc1ccc(/C(O)=C/C(=O)C(=O)NC23CC4CC(CC(C4)C2)C3)cc1	i	15*	8.5*	i	i
CC(=O)CSc1ncnc2sc3c(c12)CCC(C)C3 (stereo not drawn)	i	33*	49.7*	i	i
Cc1cccc(S(=O)(=O)Nc2nc3ccccc3nc2Nc2cccc(C(=O)O)c2)c1	i	i	-13.1	i	i
CCOC(=O)C(CCCP(=O)(c1ccccc1)c1ccccc1)(NC(C)=O)C(=O)OCC	i	i	-0.1	i	i
CCN(CC)CCCNC(=O)c1ccc2c3n(nc2c1)-c1ccc(Cl)cc1CO3	i	i	-5.4	i	i
Cc1csc2c(N3CCCCC3)ncnc12	i	i	8.6*	i	i
CC(NC(=O)COC(=O)/C(=C/c1cccs1)c1cccs1)c1ccccc1 (stereo not drawn)	i	i	-9.2	i	-6.77*
O=C(COc1ccc2c3c(c(=O)oc2c1)CCC3)Nc1ccc(CN2CCOCC2)cc1	i	i	-9.3	i	i
CC(C)Oc1ccc(CNC(=O)CC(c2ccccc2)c2cc(Cl)ccc2O)cc1 (stereo not drawn)	7*	i	-13.2	i	-7.32*
O=C(Nc1nc(-c2ccccc2)cs1)c1ccc(N2CCOCC2)c([N+](=O)[O-])c1	7*	i	-10.3	i	i
CCCCNc1c(-c2ccc(SC(C)CC)cc2)nc2ccccn12 (stereo not drawn)	8*	i	-38.0	i	-7.76*
Cc1cccc(C(=O)NCC(=O)NNC(=O)c2ccccc2O)c1	i	i	-13.3	i	i
NC(N)=N/N=C/c1ccc2cccc(OCc3ccccc3)c2n1	6*	i	-25.4	i	i
Cc1ccccc1N1CCN(C(=O)c2cc(C3CC3)nn2-c2ccccc2)CC1	nt	nt	nt	-9.02*	nt
COc1ccc(C(C)=O)cc1COC(=O)c1cccnc1Cl	i	i	-3.8	i	i
Oc1ccc(C[C@@H]2CNCCN2CCC23CC4CC(CC(C4)C2)C3)cc1	i	i	-11.9	i	i
O=C(O)c1ccccc1NC(=O)C1CCN(S(=O)(=O)c2cccc3nsnc23)CC1	i	i	3.3	i	i
O=C(CN1CCN(c2nc(-c3ccccc3)cs2)CC1)NNC(=O)c1ccc(Br)cc1	i	i	-2.6	i	i
CCOc1cc(N2CCOCC2)c(OCC)cc1NC(=O)c1ccc(NC(C)=O)cc1	i	i	39.9*	i	i
O=C(NCc1cccc(C(F)(F)F)c1)c1ccc(=O)[nH]c1	i	i	-9.8	i	i
O=C(/C=C/c1ccccc1)c1ccc2c(c1)OCO2	i	i	-7.4	i	i
CCOC(=O)Cc1csc(NC(=O)COc2ccccc2OCC)n1	i	i	-1.2	i	i
Cc1cccc(NC(=S)NC(=O)c2ccco2)c1C	i	33*	22.1*	i	i

Source: PubChem BioAssay
